In data set [1] the test system is Rattus norvegicus. The data set can be described thus: Mean potassium excretion in rats when compound administered at 2.5 mg/kg po and vehicle dosed at 8.4 umol/kg. Type of data set: ADME, organism-based. Also on record: dose 2.5 mg/kg, route oral. As to conditions: in vivo. The essentials:
(§1)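 Male Sprague-Dawley rats (HC/CFY, 175-200 g), no food or water for 18 h before and during the test. Single gavage dose (2.5-160 mg/kg; vehicle 1% carboxymethyl cellulose/0.1% Tween 80, 0.5 mL/100 g bw), then distilled water 2.5 mL/100 g bw po. Individual metabolic cages, 6 h urine. K+ by flame photometry, Cl- colorimetric, as mequiv/6 h/kg bw; unpaired Student t-test vs control.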

The test system of data set [2] is Rattus norvegicus. The data set can be described thus: Mean Chlorine excretion in rats when compound administered at 5 mg/kg po and vehicle dosed at 16.79 umol/kg. The data set is classed as ADME, organism-based. Also on record: dose 5 mg/kg, route oral. As to conditions: in vivo. The essentials:
as §1

Data set [3] concerns Rattus norvegicus. Put plainly: Mean Chlorine excretion in rats when compound administered at 10 mg/kg po and vehicle dosed at 33.59 umol/kg. Type of data set: ADME, organism-based. On the set-up: dose 10 mg/kg, route oral. The conditions noted are these: in vivo. The essentials: as §1
Data set [4] relates to Rattus norvegicus. Put plainly: Post dosing time interval of maximum activity. The data set is classed as functional. The essentials: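 Interval of peak activity taken from timed urine collections (0-1, 1-2, 2-3, 3-4, 4-6 h) after a single oral dose in water-loaded fasted rats, […]. Urine volume and Na+ excretion followed over time.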
The subject of data set [5] is Rattus norvegicus. The data set can be described thus: Mean potassium excretion in rats when compound administered at 80 mg/kg po and vehicle dosed at 268.71 umol/kg. Type of data set: ADME, organism-based. On the set-up: dose 80 mg/kg, route oral. The conditions noted are these: in vivo. The essentials:
(§2)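 Male Sprague-Dawley rats (HC/CFY, 175-200 g) fasted and water-deprived 18 h before and during the test. Dosed by gavage at 2.5-160 mg/kg in 1% carboxymethyl cellulose/0.1% Tween 80, 0.5 mL/100 g bw. Immediately hydrated with water (2.5 mL/100 g bw, po). Urine collected 6 h in metabolic cages; Na+ and K+ by flame photometry; mean mequiv/6 h/kg bw; nonpaired Student t-test.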

The test system of data set [6] is Rattus norvegicus. The data set can be described thus: Mean urinary output in rats when compound administered at 80 mg/kg po and vehicle dosed at 268.71 umol/kg. The data set is classed as ADME, organism-based, Urine. Also on record: dose 80 mg/kg, route oral. The conditions noted are these: in vivo. The essentials:
(§3)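 Water-loaded male Sprague-Dawley rats (HC/CFY, 175-200 g) fasted and without water for 18 h. Oral gavage of 2.5-160 mg/kg in 1% CMC with 0.1% Tween 80, then distilled water 2.5 mL/100 g po. Urine collected 6 h in metabolic cages, mean output in mL/6 h/kg bw. Unpaired Student t-test against vehicle; dose-response by linear regression.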

The test system of data set [7] is Rattus norvegicus. Put plainly: Volume of urine 4 hr after the compound was administered 10 mg/kg po in rat. Type of data set: ADME, organism-based. Also on record: dose 10 mg/kg, route oral. As to conditions: in vivo. The essentials:
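Onset/duration protocol: male Sprague-Dawley rats (HC/CFY, 175-200 g), food and water withdrawn for 18 h before and during the test. Single gavage dose in 1% carboxymethyl cellulose/0.1% Tween 80 (0.5 mL/100 g bw), then distilled water load (2.5 mL/100 g bw po). Two rats per metabolic cage, six pairs per group. Urine collected at 0-1, 1-2, 2-3, 3-4 and 4-6 h; Na+ by flame photometry. Vehicle controls; nonpaired Student t-test.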

For data set [8], the system named is Rattus norvegicus. The data set can be described thus: Mean sodium excretion in rats when compound administered at 10 mg/kg po and vehicle dosed at 33.59 umol/kg. The data set is classed as ADME, organism-based. On the set-up: dose 10 mg/kg, route oral. The conditions noted are these: in vivo. The essentials:
as §2

Data set [9] relates to Rattus norvegicus. The data set can be described thus: Mean sodium excretion in rats when compound administered at 2.5 mg/kg po and vehicle dosed at 8.4 umol/kg. Type of data set: ADME, organism-based. Also on record: dose 2.5 mg/kg, route oral. The conditions noted are these: in vivo. The essentials: as §2
Data set [10] is filed under the species Rattus norvegicus. Put plainly: Dose required to produce increase in 50 % in urine production vs control groups. As to conditions: Rattus norvegicus, Urine. Type of data set: functional. The essentials:
(§4)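 Male Sprague-Dawley rats (HC/CFY, 175-200 g), fasted and water-deprived 18 h before and during the test. Compound dosed by gavage in 1% carboxymethyl cellulose/0.1% Tween 80, then water load 2.5 mL/100 g bw po. Urine collected 6 h in metabolic cages; Na+ by flame photometry. Effective doses vs vehicle controls derived by linear regression of dose-response data.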

Data set [11] can be described thus: Acute toxicity in mice when given po. As to conditions: mouse, in vivo, read-out: DL50 (the source's name). Type of data set: organism-based. The essentials:
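Male Swiss mice (SPF, HC/CFLP strain, 20–25 g), oral dosing; mortality followed over 15 days; LD50 derived by the Litchfield and Wilcoxon method.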

Data set [12] deals with Rattus norvegicus. Put plainly: Dose required to produce an excretion of 2 mequiv of Na+/kg bw/6h vs control groups. Type of data set: functional. The essentials: as §4
Data set [13] relates to Rattus norvegicus. The data set can be described thus: Mean urinary output in rats when compound administered at 5 mg/kg po and vehicle dosed at 16.79 umol/kg. As to conditions: in vivo. On the set-up: dose 5 mg/kg, route oral. Type of data set: ADME, organism-based, Urine. The essentials:
as §3

Data set [14] relates to Rattus norvegicus. Put plainly: Mean urinary output in rats when compound administered at 2.5 mg/kg po and vehicle dosed at 8.4 umol/kg. The data set is classed as ADME, organism-based, Urine. Also on record: dose 2.5 mg/kg, route oral. The conditions noted are these: in vivo. The essentials: as §3
In data set [15] the test system is Rattus norvegicus. The data set can be described thus: Urinary sodium 4 hr after the compound was administered 10 mg/kg po in rat. As to conditions: in vivo. Type of data set: ADME, organism-based, Urine. Also on record: dose 10 mg/kg, route oral. The essentials: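 Onset and duration study in fasted, water-loaded male Sprague-Dawley rats housed two per metabolic cage, six pairs per group. Single oral dose given, then water 2.5 mL/100 g po. Urine volume and sodium (flame photometry) measured over 0-1, 1-2, 2-3, 3-4 and 4-6 h intervals. Mean values compared with vehicle by Student t-test.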

For data set [16], the system named is Rattus norvegicus. Put plainly: Mean potassium excretion in rats when compound administered at 40 mg/kg po and vehicle dosed at 134.35 umol/kg. The data set is classed as ADME, organism-based. On the set-up: dose 40 mg/kg, route oral. The conditions noted are these: in vivo. The essentials:
as §1

In data set [17] the test system is Rattus norvegicus. The data set can be described thus: Mean urinary output in rats when compound administered at 40 mg/kg po and vehicle dosed at 134.35 umol/kg. The data set is classed as ADME, organism-based, Urine. On the set-up: dose 40 mg/kg, route oral. The conditions noted are these: in vivo. The essentials: as §3
Data set [18] relates to Rattus norvegicus. The data set can be described thus: Mean potassium excretion in rats when compound administered at 0 mg/kg po and vehicle dosed at 0 umol/kg. Also on record: dose 0 mg/kg, route oral. The conditions noted are these: in vivo. Type of data set: ADME, organism-based. The essentials: as §1
Data set [19] concerns Rattus norvegicus. The data set can be described thus: Mean potassium excretion in rats when compound administered at 5 mg/kg po and vehicle dosed at 16.79 umol/kg. Type of data set: ADME, organism-based. On the set-up: dose 5 mg/kg, route oral. As to conditions: in vivo. The essentials:
as §2

In data set [20] the test system is Rattus norvegicus. The data set can be described thus: Mean Chlorine excretion in rats when compound administered at 0 mg/kg po and vehicle dosed at 0 umol/kg. Type of data set: ADME, organism-based. On the set-up: dose 0 mg/kg, route oral. The conditions noted are these: in vivo.
Data set [21] relates to Rattus norvegicus. The data set can be described thus: Mean urinary output in rats when compound administered at 20 mg/kg po and vehicle dosed at 67.18 umol/kg. Type of data set: ADME, organism-based, Urine. Also on record: dose 20 mg/kg, route oral. As to conditions: in vivo. The essentials: as §3

Structures are written as SMILES. Bounds are passed on as bounds.

For the compound `NS(=O)(=O)c1cc2c(cc1Cl)NCNS2(=O)=O` [HYDROCHLOROTHIAZIDE], the K was 1.26 m equiv 6hr-1 kg-1 (body weight)-1 in data set [1]; 1.57 m equiv 6hr-1 kg-1 (body weight)-1 in data set [5]; 1.64 m equiv 6hr-1 kg-1 (body weight)-1 in data set [16]; 0.53 m equiv 6hr-1 kg-1 (body weight)-1 in data set [18]; 1.23 m equiv 6hr-1 kg-1 (body weight)-1 in data set [19]. For the same compound, the Cl- in [2] is 4.88 m equiv 6hr-1 kg-1 (body weight)-1; in [3], 4.44 m equiv 6hr-1 kg-1 (body weight)-1; in data set [20], 0.78 m equiv 6hr-1 kg-1 (body weight)-1. In [4], this compound displayed a Time of 2 h. In addition, the V in data set [6] is 47.06 ml 6hr-1 (kg of body weight)-1; in data set [13] it was 38.07 ml 6hr-1 (kg of body weight)-1; in data set [14] it was 32.5 ml 6hr-1 (kg of body weight)-1; in data set [17], 44.48 ml 6hr-1 (kg of body weight)-1; in data set [21] it was 42.94 ml 6hr-1 (kg of body weight)-1. For the same compound, the Urine volume in data set [7] is 2.92 mL. Besides, the Na in data set [8] is reported as 2.86 m equiv 6hr-1 kg-1 (body weight)-1; in data set [9], 2.14 m equiv 6hr-1 kg-1 (body weight)-1. The compound further displayed an ED50 in [10] of 4.86 mg/kg. In data set [11], the LD50 was > 6000 mg/kg. Also, the ED2 in data set [12] was determined as 1.57 mg/kg. Moreover, the “Urinary Na+” value in [15] worked out at 0.16 m equiv.

As usually defined, the ED50 is the midpoint of the dose-response relation. Low readings indicate greater potency, high ones weaker potency.

The values are drawn from ChEMBL document CHEMBL1125330, “N-substituted pyrazino[2,3-c][1,2,6]thiadiazine 2,2-dioxides. A new class of diuretics” (J Med Chem, 1992).
